# An excerpt weighted towards active compounds, which were near 2.1% of everything screened.
# Xi reactivation = activators of inactive X chromosome reactivation, primary screen, imaging, XiGFP fibroblasts, GFP high-content imaging, set 2 | XiGFP mouse fibroblasts, % GFP-positive cells imaging, 3 d; cells co-treated with 5-aza-dC sensitizer; scaled so ellipticine positive control = 100% | activation, % at 7.58 µM | actives 0.055% (n = 360,000) | AID 743238, 2013;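 active means mean normalized replicate activation at least 10% and every replicate at or above 10%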;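 further: 0% = median of on-plate neutral control wells and 100% = ellipticine 6 µM median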
#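 Material: XiGFP fibroblasts, SV40-immortalized. Buffer or medium: DMEM plus 5-aza-dC sensitizer. Compound: single concentration per compound, delivered by pin transfer. Times: 3 days compound exposure. Controls: ellipticine 6 µM.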
# Cneo AK release = Cryptococcus neoformans cell lysis inducers, primary screen, AK release luminescence, single concentration. C. neoformans lysis, adenylate kinase release luminescence, 4 h; normalised: neutral wells 0, clomiphene wells 100. lysis activity, % at 15 µM. actives 0.2% (n = 360,000);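 active means mean lysis activity across replicates of at least 80%, whatever share of replicates individually reach that level; inactive means mean lysis activity below 80%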
#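 Test system: log-phase Cryptococcus neoformans yeast cells. Input: 5 × 10^6 yeast cells/mL. Medium: fresh YPD growth medium. Doses: single dose. Incubation: static 4 h at 37 °C with compound, 1 h detection. Measured by: luminescent adenylate kinase detection reagent. Read-out: signal increase indicating cell lysis. Benchmarks: Clomiphene.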
# Statin myotox sup = suppressors of statin myotoxicity in C2C12 myotubes, primary screen, cell-based, single point, plate reader | actives 0.78% (n = 330,000) | rescue of ATP level, % at 7.49 µM | AID 602340, 2012 | C2C12 myotubes + simvastatin, ATP luminescence, 48 h; scaled: DMSO 0, geranylgeraniol control 100;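 active means mean ATP rescue above about 67%, or every replicate alone reaching that limit, limit read from the data, passing the limit was not always enough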;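 further: myotubes were challenged with 10 µM simvastatin during compound exposure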
# DENV2 CPE rescue = inhibitors of DENV2 cytopathic effect, primary screen, cell-based, plate reader, single concentration | CPE inhibition, % at 9.99 µM | actives 1.7% (n = 350,000) | DENV2-infected cells, cytopathic effect rescue; in the data active means CPE inhibition above about 20%, passing the limit was not always enough; tested in BHK-21 cells;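 further: 0% = median of neutral control wells and 100% = median of positive control wells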
# An asterisk follows results filed as active; u = inconclusive; x = not tested or not shown; ! = not active in a repeat.
SMILES,Xi reactivation,Cneo AK release,Statin myotox sup,DENV2 CPE rescue
C[C@H]1CC=CCCNC(=O)[C@H](C)N(C)C(=O)c2ccccc2O1 (mixture of isomers),0.1,x,x,x
C[C@H]1[C@@H](Cc2cc(Cl)cc(Cl)c2)N(c2ccccc2)c2ccccc2CN1Cc1ccccc1,0.1,x,x,43.4*
CC(C)NC(=O)N(C)C[C@H]1Oc2cc(C#CC3CC3)ccc2S(=O)(=O)N([C@H](C)CO)C[C@@H]1C,0.0,0.8,2.4,-3.8
Cc1ccc(/C=C2\Sc3ccccc3C2=O)s1,x,-3.2,87.3*,x
COc1ccc(C(=O)c2cn[nH]c2-c2cc(C)ccc2O)cc1,0.0,-1.0,11.9,u
CO[C@@H]1CN(C)C(=O)c2ccc(NC(C)=O)cc2OC[C@@H](C)N(C(=O)Cc2cccnc2)C[C@H]1C,0.0,97.4*,6.7,u
O=C(CCCSc1nc(-c2ccco2)cc(C(F)(F)F)n1)NCc1cccs1,x,-4.6,125.7*,x
Cc1ccc(-c2nc(NCc3ccco3)c3ccccc3n2)cc1,0.0,x,-5.8,4.5
Cc1ccc(S(=O)(=O)Nc2ccc3c(c2)CC(=O)N([C@H](C)CO)C[C@@H](C)[C@H](CN(C)Cc2ccc(Oc4ccccc4)cc2)O3)cc1,-0.3,53.3,64.4,58.5*
C[C@H](CO)N1C[C@H](C)[C@@H](CN(C)C(=O)C2CCC2)Oc2cc(-c3cncnc3)ccc2S1(=O)=O,-0.2,-1.4,2.3,28.7*
CC(C)CC(CO)NS(=O)(=O)c1cccc(Cl)c1F (stereo unspecified),-0.1,1.9,4.2,-1.7
O=C(Nc1ccccc1Cl)NC1(C(=O)NCc2ccncc2)CCCCC1,0.4,0.0,-0.5,-0.3
Cc1ccc(NC(=O)C2(c3cccs3)CCOCC2)cc1C,-0.1,1.4,x,26.2*
COc1cc(/C=C/C(=O)Nc2nnc(CC(C)(C)C)s2)cc(OC)c1OC,0.0,5.9,-24.6,99.6*
COc1ccccc1NC(=O)N[C@@H]1CC[C@@H](CCNS(=O)(=O)c2ccc(F)cc2)O[C@@H]1CO,-0.9,0.7,-7.1,0.9
CNS(=O)(=O)c1cccc(C(=O)OCC(=O)Nc2ccc(Cl)cn2)c1,0.9,11.7,-55.8,1.5
C[C@@H]1CN([C@@H](C)CO)C(=O)c2c(c3ccccc3n2C)-c2ccccc2CO[C@H]1CN(C)Cc1cccc2c1OCCCO2,0.4,x,x,21.4*
Cc1ccc(C)c(OCCCCN2CCCCC2)c1,0.1,-1.1,5.5,55.2*
C[C@@H]1CN([C@@H](C)CO)C(=O)c2cc(NC(=O)Cc3ccccc3)ccc2O[C@@H](C)CCCCO[C@@H]1CN(C)Cc1ccc(C(=O)O)cc1,0.0,-1.1,x,-11.4
O=C(NCCc1ccncc1)[C@H]1[C@H](CO)[C@H]2Cn3c(ccc(C4=CCCCC4)c3=O)[C@@H]1N2CC1CC1,0.2,x,2.5,x
O=C(Nc1ccccc1C(=O)NCCCn1ccnc1)c1ccccc1,x,1.4,122.0*,-2.6
CCN1[C@@H]2c3ccc(-c4ccccc4OC)c(=O)n3C[C@@H]2[C@@H](CO)[C@@H]1C(=O)NCC1CC1,0.2,-0.1,0.2,3.6
COc1ccc([C@H]2C[C@H](O)[C@@H](n3cc(COC(=O)c4ccccc4)nn3)CN2Cc2cccs2)cc1,0.3,-1.4,12.7,14.6
CC(=O)Nc1cccc(C(=O)Nc2cccc3ncccc23)c1,0.0,-0.4,-2.8,-6.3
COc1cccc(S(=O)(=O)N(C)C[C@H]2OCc3cnnn3CCCC(=O)N([C@H](C)CO)C[C@H]2C)c1,0.0,102.7*!,12.9,u
SMILES,Xi reactivation,Cneo AK release,Statin myotox sup,DENV2 CPE rescue
Cc1nnc(Nc2ccc(O)cc2)[nH]c1=O,-0.1,0.2,106.6*,-7.4
Cc1ccc(-n2[nH]c(C)c(C=Nc3cc(C)ccn3)c2=O)cc1,x,0.4,89.0*,x
CO[C@@H]1CN(C)C(=O)c2ccc(NS(C)(=O)=O)cc2OC[C@H](C)N(Cc2cccnc2)C[C@@H]1C,0.1,-5.6,6.4,26.2*
CC(C)c1ccc(NC(=O)Nc2nc(C(N)c3ccccc3Cl)cs2)cc1 (stereo unspecified),0.8,-1.0,-4.1,22.9*
CC(C)C[C@@H]1CN(CCCC[C@H]2CNC(=O)C(=O)N2CCC2CCCCC2)C(=O)C(=O)N1Cc1ccccc1,-0.1,x,x,24.1*
CCOC(=O)C(C)n1nc(/C=C/c2ccc(OC)cc2)ccc1=O (stereo unspecified),0.0,x,x,-3.2
COc1ccc2c3c([nH]c2c1)[C@H](CO)N(C(=O)c1ccc(F)cc1)CC31CN(Cc2cccnc2)C1,0.2,x,x,44.6*
O=C(COC(=O)Cc1ccc(Cl)cc1)NCc1ccc(Cl)cc1,0.0,-0.3,1.4,11.7
CN(C)C(=O)[C@@H]1[C@@H](CO)[C@@H]2Cn3c(ccc(/C=C/c4ccccc4)c3=O)[C@@H]2N1CC1CC1,0.2,x,x,-2.0
CC(C)CCNC(=O)C(=O)NCCC1=CCCCC1,0.0,-3.9,-2.5,1.0
O=C(c1ccccn1)N1CC[C@@H]2[C@@H](CO)Nc3ccc(-c4ccccc4F)cc3[C@@H]21,0.2,-1.6,7.5,21.0*
CO[C@H]1CN(C)C(=O)c2ccc(NC(=O)c3ccccc3F)cc2OC[C@@H](C)N(CC2CCOCC2)C[C@H]1C,-0.3,-19.2,-1.2,-1.4
CCOc1ccc(C(F)(F)F)cc1NC(=O)COc1ccc(C(F)(F)F)cc1[N+](=O)[O-],x,0.7,-7.5,x
CC(=O)NC(c1cccc(F)c1)c1nc(-c2ccc(N(C)C)cc2)cs1 (stereo unspecified),-0.1,-0.3,-2.4,26.4*
COCC(=O)N1[C@@H](C#N)[C@@H](c2ccc(C#Cc3ccccc3F)cc2)[C@@H]1CO,0.1,-0.2,-14.4,15.2
CC(C)NC(=O)N(C)C[C@@H]1Oc2c(NC(=O)C3CC3)cccc2C(=O)N([C@H](C)CO)C[C@H]1C,-0.7,42.3,-13.5,-5.3
O=[N+]([O-])c1ccccc1N/N=C1\CC2CC=CC12 (stereo unspecified),0.2,x,x,30.4*
CCOC(=O)C1=C(COC(=O)Cc2ccccc2[N+](=O)[O-])NC(=O)NC1C (stereo unspecified),0.4,-0.3,-4.4,38.1*
COc1cccc(S(=O)(=O)N[C@H]2CC[C@@H](CC(=O)NC3CCC3)O[C@@H]2CO)c1,0.0,0.9,19.2,0.8
CC(=O)N1[C@H](CO)[C@H](c2ccccc2)[C@H]1CNC(=O)CN1CCOCC1,0.0,-6.9,-6.5,-10.3
